Experimental data as given in ChEMBL document CHEMBL1157015, “New isatin derivatives with antioxidant activity” (Eur J Med Chem, 2010).
Active and inactive are the calls of the source. No cut-off for these calls is given here.

What was measured:
Format in all cases: functional
[1] = Antioxidant activity against hydroperoxyl radical assessed as resorcinol equivalent by Briggs-Rauscher method
How it was run: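 Briggs–Rauscher oscillating reaction run at acidic pH (ca. 2), using resorcinol as standard. Activity is expressed relative to resorcinol from the inhibitory phase of the oscillations.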

[2] = Antioxidant activity against ABTS radical assessed as trolox equivalent by TEAC assay
How it was run: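 TEAC assay run at pH 7.4 against the ABTS radical cation. Trolox served as standard, with activity expressed relative to it.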

[3] = Antioxidant activity against hydroperoxyl radical assessed as inhibition time at 1.48 uM by Briggs-Rauscher method
How it was run: (§1)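 Briggs–Rauscher oscillating reaction run under acidic conditions (pH ca. 2). Read-out is the inhibitory phase induced in the oscillations.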

[4] = Antioxidant activity against hydroperoxyl radical assessed as inhibition time at 3.71 uM by Briggs-Rauscher method; how it was run: as §1
[5] = Antioxidant activity against hydroperoxyl radical assessed as inhibition time at 3.34 uM by Briggs-Rauscher method; how it was run: as §1
[6] = Antioxidant activity against hydroperoxyl radical assessed as inhibition time at 2.25 uM by Briggs-Rauscher method; how it was run: as §1
[7] = Antioxidant activity against hydroperoxyl radical assessed as inhibition time at 2.97 uM by Briggs-Rauscher method; how it was run: as §1

Structure (SMILES) | Activity [1] | Activity [2] | TIME [3] | TIME [4] | TIME [5] | TIME [6] | TIME [7]
COc1ccc(OC)c(NC(=O)C(=O)c2ccccc2NC(C)=O)c1 | inactive | inactive |  |  |  |  | 
COc1cc(C2(c3cc(OC)c(N)cc3OC)C(=O)Nc3ccccc32)c(OC)cc1N | 1.28 µM | 1.4 mM | 0.154 h | 0.296 h | 0.269 h | 0.216 h | 0.24 h
